{"source": "ChEMBL document CHEMBL1125740", "about": "“Heterocyclic quinones. 17. A new in vivo active antineoplastic drug: 6,7-bis(1-aziridinyl)-4-[[3-(N,N-dimethylamino)propyl]amino]-5,8- quinazolinedione” (J Med Chem, 1991)", "key": {"P388 [1]": {"test_system": "P388", "test": "Compound was evaluated in vivo for antitumor activity after intraperitoneal administration against P388/L-PAM(14) for mortality range at an optimal dose of 0.1 mg/kg/injection at 1,2,3,4 day schedule.", "type": "functional, Mus musculus"}, "B16 [2]": {"test_system": "B16", "test": "Compound was evaluated in vivo for antitumor activity against B16 melanoma 2 after injecting the compound intravenously for total dose.", "type": "functional, Mus musculus"}, "L1210 [3]": {"test_system": "L1210", "test": "Compound was evaluated in vivo for antitumor activity after intraperitoneal administration against L1210(935) for total dose at an optimal dose of 0.2 mg/kg/injection at 1-4 day schedule.", "type": "functional, Mus musculus", "outline": "(§1)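 L1210 leukemia, maintained in DBA/2 mice, was given ip as 10⁵ cells on day 0 to F1 hybrid or strain-of-origin mice over 18 g, in groups of 8. Dosing was ip from day 1, and mortality was checked daily. Median day of death counts dying mice only. %ILS = 100×(treated − control median day of death)/control median. Tumor-free survivors were counted on day 60. Weight change is g/mouse at nadir.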"}, "L1210 [4]": {"test_system": "L1210", "test": "Compound was evaluated in vivo for antitumor activity after intraperitoneal administration against L1210(935) for total dose at an optimal dose of 0.4 mg/kg/injection at 1-4 day schedule.", "type": "functional, Mus musculus", "outline": "as §1"}, "P388 [5]": {"test_system": "P388", "test": "Compound was evaluated in vivo for antitumor activity after intraperitoneal administration against P388/L-PAM(14) for tumor free survivors at an optimal dose of 0.1 mg/kg/injection at 1,2,3,4 day schedule.", "type": "functional, Mus musculus"}, "P388 [6]": {"test_system": "P388", "test": "Compound was evaluated in vivo for antitumor activity after intraperitoneal administration against P388/L-PAM(12) for median day of death at an optimal dose of 0.75 mg/kg/injection", "type": "functional, Mus musculus"}, "B16 [7]": {"test_system": "B16", "test": "Compound was evaluated in vivo for antitumor activity against B16 melanoma 2 after injecting the compound intravenously median tumor burden", "type": "functional, Mus musculus"}, "P388 [8]": {"test_system": "P388", "test": "Compound was evaluated in vivo for antitumor activity after intraperitoneal administration against P388 (1313) for total dose at an optimal dose of 0.4 mg/kg/injection", "type": "functional, Mus musculus"}, "B16 [9]": {"test_system": "B16", "test": "Compound was evaluated in vivo for antitumor activity against […] B16 melanoma 2 after injecting the compound intravenously for optimal dose", "type": "functional, Mus musculus"}, "L1210 [10]": {"test_system": "L1210", "test": "Compound was evaluated in vivo for antitumor activity after intraperitoneal administration against L1210(935)for change in body weight at an optimal dose of 0.2 mg/kg/injection at 1-4 day schedule.", "type": "functional, Mus musculus", "outline": "as §1"}, "L1210 [11]": {"test_system": "L1210", "test": "Compound was evaluated in vivo for antitumor activity after intraperitoneal administration against L1210(935) for total dose at an optimal dose of 0.1 mg/kg/injection at 1-4 day schedule.", "type": "functional, Mus musculus", "outline": "as §1"}, "[12]": {"test": "Compound was evaluated in vivo for antitumor activity against Glasgow osteogenic sarcoma after injecting the compound intravenously for change in body weight.", "type": "functional, Mus musculus", "outline": "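Glasgow osteogenic sarcoma in C57Bl/6-derived hosts: 30-60 mg fragments implanted sc by trocar on day 0. Drug given iv on days 3, 6 and 9, 7 mice per group. Tumors measured by caliper. Median tumor burden recorded on day 10. Body weight change per mouse recorded at nadir. Toxicity-related deaths counted.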"}, "L1210 [13]": {"test_system": "L1210", "test": "Compound was evaluated in vivo for antitumor activity after intraperitoneal administration against L1210(935) for tumor free survivors at an optimal dose of 0.1 mg/kg/injection at 1-4 day schedule.", "type": "functional, Mus musculus", "outline": "as §1"}, "P388 [14]": {"test_system": "P388", "test": "Compound was evaluated in vivo for antitumor activity after intraperitoneal administration against P388/L-PAM(14) for % increase in life span at an optimal dose of 0.5 mg/kg/injection at 1,4,7,11 day schedule.", "type": "functional", "conditions": "Mus musculus, P388, ip"}, "L1210 [15]": {"test_system": "L1210", "test": "Compound was evaluated in vivo for antitumor activity after intraperitoneal administration against L1210(935) for tumor free survivors at an optimal dose of 0.2 mg/kg/injection at 1-4 day schedule.", "type": "functional, Mus musculus", "outline": "as §1"}, "P388 [16]": {"test_system": "P388", "test": "Compound was evaluated in vivo for antitumor activity after intraperitoneal administration against P388 (1313) for change in body weight at an optimal dose of 0.2 mg/kg/injection", "type": "functional, Mus musculus"}, "P388 [17]": {"test_system": "P388", "test": "Compound was evaluated in vivo for antitumor activity after intraperitoneal administration against P388/L-PAM(14) for total dose at an optimal dose of 1 mg/kg/injection", "type": "functional, Mus musculus"}, "P388 [18]": {"test_system": "P388", "test": "Compound was evaluated in vivo for antitumor activity after intraperitoneal administration against P388/L-PAM(14) for change in body weight at an optimal dose of 0.125 mg/kg/injection at 1,4,7,11 day schedule.", "type": "functional, Mus musculus"}, "M5076": {"test_system": "M5076", "test": "Compound was evaluated in vivo for antitumor activity against M5076 after injecting the compound intravenously for toxicity related death.", "type": "functional, Mus musculus"}, "P388 [19]": {"test_system": "P388", "test": "Compound was evaluated in vivo for antitumor activity after intraperitoneal administration against P388/L-PAM(14) for median day of death at an optimal dose of 1 mg/kg/injection", "type": "functional, Mus musculus"}, "B16 [20]": {"test_system": "B16", "test": "Compound was evaluated in vivo for antitumor activity against B16 melanoma after injecting the compound intravenously for median tumor burden", "type": "functional, Mus musculus", "outline": "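30-60 mg tumor fragments implanted sc by trocar on day 0 into C57Bl/6-derived hosts (B16) or C3H/He-derived hosts (16/C). Drug given iv on days 6, 9 and 13 (B16) or 6, 9 and 12 (16/C), 10 mice per group. Tumors measured by caliper. T/C % taken from median tumor burden of treated vs control groups on day 15 (B16) or day 14 (16/C). Body weight change per mouse recorded at nadir.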"}, "P388 [21]": {"test_system": "P388", "test": "Compound was evaluated in vivo for antitumor activity after intraperitoneal administration against P388/L-PAM(14) for change in body weight at an optimal dose of 0.4 mg/kg/injection at 1,2,3,4 day schedule.", "type": "functional, Mus musculus"}, "P388 [22]": {"test_system": "P388", "test": "Compound was evaluated in vivo for antitumor activity after intraperitoneal administration against P388 (1313) for change in body weight at an optimal dose of 0.4 mg/kg/injection", "type": "functional, Mus musculus"}, "P388 [23]": {"test_system": "P388", "test": "Compound was evaluated in vivo for antitumor activity after intraperitoneal administration against P388/L-PAM(14) for change in body weight at an optimal dose of 0.25 mg/kg/injection at 1,4,7,11 day schedule.", "type": "functional, Mus musculus"}, "P388 [24]": {"test_system": "P388", "test": "Compound was evaluated in vivo for antitumor activity after intraperitoneal administration against P388/L-PAM(14) for change in body weight at an optimal dose of 0.5 mg/kg/injection at one day schedule.", "type": "functional, Mus musculus"}, "P388 [25]": {"test_system": "P388", "test": "Compound was evaluated in vivo for antitumor activity after intraperitoneal administration against P388/L-PAM(14) for tumor free survivors at an optimal dose of 0.5 mg/kg/injection at one day schedule on day 60", "type": "functional, Mus musculus"}, "P388 [26]": {"test_system": "P388", "test": "Compound was evaluated in vivo for antitumor activity after intraperitoneal administration against P388/L-PAM(12) for total dose at an optimal dose of 0.75 mg/kg/injection", "type": "functional, Mus musculus"}, "P388 [27]": {"test_system": "P388", "test": "Compound was evaluated in vivo for antitumor activity after intraperitoneal administration against P388 (1313) for total dose at an optimal dose of 0.25 mg/kg/injection", "type": "functional, Mus musculus"}, "P388 [28]": {"test_system": "P388", "test": "Compound was evaluated in vivo for antitumor activity after intraperitoneal administration against P388/L-PAM(14) for % increase in life span at an optimal dose of 0.125 mg/kg/injection at 1,4,7,11 day schedule.", "type": "functional", "conditions": "Mus musculus, P388, ip"}, "L1210 [29]": {"test_system": "L1210", "test": "Compound was evaluated in vivo for antitumor activity after intraperitoneal administration against L1210(935)for % increase in life span at an optimal dose of 0.4 mg/kg/injection at 1-4 day schedule.", "type": "functional", "conditions": "Mus musculus, L1210, ip", "outline": "as §1"}, "P388 [30]": {"test_system": "P388", "test": "Compound was evaluated in vivo for antitumor activity after intraperitoneal administration against P388 (1313) for change in body weight at an optimal dose of 0.5 mg/kg/injection", "type": "functional, Mus musculus"}}, "note": "“And” between values parts separate entries of the source, which are not always exact repeats. Equal entries are not always repeated."}
{"smiles": "CN(C)CCCNc1ncnc2c1C(=O)C(N1CC1)=C(N1CC1)C2=O", "values": [{"measurement": "Mortality", "setting": "P388 [1]", "result": 21, "unit": "days"}, {"measurement": "Total dose", "setting": "B16 [2]", "result": 1.8, "unit": "mg/kg"}, {"measurement": "Total dose", "setting": "L1210 [3]", "result": 0.8, "unit": "mg/kg"}, {"measurement": "Total dose", "setting": "L1210 [4]", "result": 1.6, "unit": "mg/kg"}, {"measurement": "Survivors", "setting": "P388 [5]", "result": 0}, {"measurement": "Median day of death", "setting": "P388 [6]", "result": 15.5}, {"measurement": "Tumor burden", "setting": "B16 [7]", "result": 27, "unit": "mg"}, {"measurement": "Optimal dose", "setting": "P388 [8]", "result": 1.6, "unit": "mg/kg"}, {"measurement": "Optimal dose", "setting": "B16 [9]", "result": 0.2, "unit": "mg/kg"}, {"measurement": "Change in body weight", "setting": "L1210 [10]", "result": 0.4, "unit": "g mouse-1"}, {"measurement": "Total dose", "setting": "L1210 [11]", "result": 0.4, "unit": "mg/kg"}, {"measurement": "Change in body weight", "setting": "[12]", "result": 0.6, "unit": "g mouse-1"}, {"measurement": "Survivors", "setting": "L1210 [13]", "result": 0}, {"measurement": "ILS at 0.5 mg/kg", "setting": "P388 [14]", "result": 61, "unit": "%"}, {"measurement": "Survivors", "setting": "L1210 [15]", "result": 1}, {"measurement": "Change in body weight", "setting": "P388 [16]", "result": 1.3, "unit": "g mouse-1"}, {"measurement": "Total dose", "setting": "P388 [17]", "result": 1, "unit": "mg/kg"}, {"measurement": "Change in body weight", "setting": "P388 [18]", "result": 0.8, "unit": "g mouse-1"}, {"measurement": "Toxicity", "setting": "M5076", "result": 0}, {"measurement": "Median day of death", "setting": "P388 [19]", "result": 19}, {"measurement": "Tumor burden", "setting": "B16 [20]", "result": "2002 mg and 3807 mg"}, {"measurement": "g/mouse", "setting": "P388 [21]", "result": 0.9}, {"measurement": "Change in body weight", "setting": "P388 [22]", "result": -0.9, "unit": "g mouse-1"}, {"measurement": "Change in body weight", "setting": "P388 [23]", "result": 0.9, "unit": "g mouse-1"}, {"measurement": "Change in body weight", "setting": "P388 [24]", "result": 1.3}, {"measurement": "Survivors", "setting": "P388 [25]", "result": 0}, {"measurement": "Optimal dose", "setting": "P388 [26]", "result": 0.75, "unit": "mg/kg"}, {"measurement": "Optimal dose", "setting": "P388 [27]", "result": 1, "unit": "mg/kg"}, {"measurement": "ILS at 0.125 mg/kg", "setting": "P388 [28]", "result": 10, "unit": "%"}, {"measurement": "ILS at 0.4 mg/kg", "setting": "L1210 [29]", "result": 27, "unit": "%"}, {"measurement": "Change in body weight", "setting": "P388 [30]", "result": 0, "unit": "g mouse-1"}]}
